Screening data deposited in PubChem BioAssay by several laboratories.
Rows were chosen to be rich in hits. Some 5.2% of all compounds tested hit in one or more screens of this group.
EBNA-1 inh: blocks EBNA-1 binding to DNA; EBNA-1 DNA binding, fluorescence polarization; inhibition, % at 14.8 µM; actives 0.34% (n = 300,000); AID 1950; in the data active means inhibition above about 28%
HCV NS3 hel inh: blocks Hepatitis C virus NS3 helicase unwinding. NS3 helicase DNA unwinding, Cy5 molecular beacon fluorescence. inhibition, % at 10.9 µM. actives 0.56% (n = 290,000). AID 1800;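 active means inhibition above the mean of all tested compounds plus 3 SD, set per campaign, cut at about 35% in these data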;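 further: 0% = DMSO wells and 100% = thioflavine S control wells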
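test system = hepatitis C virus NS3 helicase domain fragment enzyme | reagent = annealed dual-labelled DNA beacon duplex, ATP-started | times = 1 h at 25 °C | detection = Cy5 fluorescence, 0 and 60 min reads | read-out basis = percent inhibition from t60/t0 fluorescence ratio | control set = DMSO and thioflavine S | replication = one well per compound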
ALR H2O2 inh: inhibitors of human sulfhydryl oxidase ALR; purified ALR, DTT oxidation, H2O2 HRP-luminol luminescence; actives 3.8% (n = 290,000); inhibition, % (concentration not given with the values); P55789; AID 485317;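 active means mean replicate inhibition above about 79%, with every replicate also reaching it, limit read from the data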
Target sequence (P55789 whole entry, looked up): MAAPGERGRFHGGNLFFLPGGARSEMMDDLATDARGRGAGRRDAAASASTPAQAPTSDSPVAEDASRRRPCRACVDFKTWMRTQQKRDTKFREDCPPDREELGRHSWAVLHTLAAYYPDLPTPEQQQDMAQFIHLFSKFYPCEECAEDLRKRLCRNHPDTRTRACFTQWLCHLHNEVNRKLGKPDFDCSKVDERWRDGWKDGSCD
PfM18AAP inh: PfM18AAP enzyme inhibition. recombinant PfM18AAP, H-Glu-NHMec fluorogenic cleavage. inhibition, % at 7.35 µM. actives 1.2% (n = 290,000);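 active means inhibition above the campaign mean inhibition over all tested compounds plus 3 SD, cut at about 28% in these data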;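 further: 0% = plate median of test compound wells and 100% = 2 mM ZnCl2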
core dimer inh: HCV core protein dimerization inhibition; TR-FRET GST/Flag-core106 dimerization, 1536-well; inhibition, % at 5 µM; actives 0.33% (n = 300,000); AID 1899;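 active means inhibition above the mean of all tested compounds plus 3 SD, set per screening campaign, cut at about 45% in these data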
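Assay system: Tagged HCV core106 pair (GST and Flag) | Buffer or medium: KF-containing HEPES buffer, pH 7.45, DTT, CHAPS, BSA | Also added: Eu donor and XL665 acceptor anti-tag antibodies | Dosing: One concentration, 5 µM, in 0.5% DMSO | Timing: 4 h at 22.5 °C | Technique: TR-FRET 671 and 617 nm emission | Repeats: Singlicate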
ZTA DNA inh: counter-screen for EBNA-1 inhibitors: inhibitors of Epstein-Barr virus ZTA; inhibition, % at 11 µM; ZTA-DNA binding, fluorescence polarization; P03206; actives 0.15% (n = 320,000); in the data active means inhibition above about 33%
Target sequence (P03206 whole entry, looked up): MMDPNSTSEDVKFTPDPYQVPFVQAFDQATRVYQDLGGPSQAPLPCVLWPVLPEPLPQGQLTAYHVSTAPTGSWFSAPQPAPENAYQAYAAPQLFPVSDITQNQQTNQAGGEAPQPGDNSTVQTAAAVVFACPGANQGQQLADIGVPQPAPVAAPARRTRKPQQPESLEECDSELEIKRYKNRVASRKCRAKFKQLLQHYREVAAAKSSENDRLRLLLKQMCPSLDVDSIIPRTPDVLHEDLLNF
* = called active by the depositor; / = no result given; ! = not confirmed by another sample.

SMILES | EBNA-1 inh | HCV NS3 hel inh | ALR H2O2 inh | PfM18AAP inh | core dimer inh | ZTA DNA inh
Cc1ccc(C2CC(c3cccs3)=NN2C(=O)CSc2nc(=O)n3ccc(C)cc3n2)cc1 (stereo not drawn) | 6 | / | / | / | 61* | -22
O=C1NC(NS(=O)(=O)c2ccccc2)(C(F)(F)F)C(=O)N1Cc1ccccc1 (stereo not drawn) | -1 | 3 | -14 | 8 | -22 | 11
O=C(NC(Cc1cccc(F)c1)C(=O)O)C1CCCCC1 (stereo not drawn) | / | / | -13 | / | / | -3
COc1ccc(-c2ccc(CO)o2)cc1N | -3 | 5 | 99* | 6 | -7 | -10
COc1ccc(-n2c(SCC(=O)Nc3ccc(Br)cc3)nc(O)cc2=O)cc1 | 13 | 12 | 99* | 0 | 14 | 16
CCN(CC)c1ccc(SS(=O)(=O)O)cc1 | -4 | 1 | 99*! | -2 | -14 | -1
COc1cc(/C=N/NC(=O)c2ccc(COc3cc(C)ccc3C(C)C)cc2)cc(OC)c1O | 2 | -5 | / | -3 | 9 | -10
COc1ccc(OC)c(Nc2nc(-c3sc(N)nc3C)cs2)c1 | -12 | 4 | -55 | 17 | -13 | -11
CCCCOc1ccccc1C1NC(=O)CCC1[N+](=O)[O-] (stereo not drawn) | -12 | -3 | -19 | -4 | -6 | -17
O=c1[nH]c(/C=C\c2cccc(F)c2)nc(O)c1[N+](=O)[O-] | 1 | 32 | 91* | 6 | 17 | -2
NC(=O)CSc1nc(O)cc(=O)n1-c1ccccc1 | -1 | -6 | -3 | -6 | -5 | 1
O=C(CN1CCc2ccccc21)NCc1ccc2c(c1)OCO2 | -12 | -6 | 99* | -4 | 1 | 4
O=c1c2[nH]c3ccc(F)cc3c2ncn1CCC1=CCCCC1 | 7 | -5 | -1 | 1 | 2 | 15
Fc1ccc(NC(=S)NNc2ncc(C(F)(F)F)cc2Cl)c(F)c1 | 4 | 14 | 5 | 24 | 3 | 0
Cc1ccc(S(=O)(=O)N2CCCC2)cc1C(=O)Nc1ccc(-n2cnnn2)cc1 | / | / | -3 | / | / | -14
Cc1[nH]c2ccccc2c1-c1nc2ccccc2[nH]1 | 3 | 0 | 89* | 2 | -10 | 1
Cc1ccc2[nH]c(-c3ccccc3)cc(=O)c2c1 | 7 | 3 | 21 | 0 | -19 | 2
CC(=O)Nc1cccc(NC(=O)CSc2nccn2Cc2ccccc2)c1 | -3 | 0 | 24 | 2 | -4 | -17
CCc1cccc(C)c1NC(=S)NCC(c1cccnc1)N1CCOCC1 (stereo not drawn) | -19 | -3 | 4 | -12 | -4 | -12
COC(=O)[C@]1(Cc2ccccc2)N[C@H](CN(C)C(=O)Nc2ccc(C(F)(F)F)cc2)[C@@H]2C(=O)N(C)C(=O)[C@@H]21 | / | / | -7 | / | / | /
COc1ccccc1N1CCN(Cc2cc3c(cc2O)OCO3)CC1 | 10 | 4 | 44 | 16 | 6 | 10
CN(C(=O)CN1CCCCCC1)c1c(N)n(Cc2ccccc2)c(=O)[nH]c1=O | / | / | / | / | / | -10
CCc1ccc(N=C2NC(=O)/C(=C/c3cc(OC)c(O)c(OC)c3)S2)cc1 | / | 5 | 43 | 28* | / | /
CCNS(=O)(=O)c1ccc2c(c1)NCC2 | -6 | 16 | -10 | -4 | -13 | -6
COc1ccc(OC)c(C2NC(=O)c3sc(=S)n(-c4ccccc4)c3N2)c1 (stereo not drawn) | -6 | 5 | 19 | -1 | 1 | -6
SMILES | EBNA-1 inh | HCV NS3 hel inh | ALR H2O2 inh | PfM18AAP inh | core dimer inh | ZTA DNA inh
c1ccc(NNC2=NCCS2)cc1 | 8 | -3 | 91* | 26 | -12 | -2
COc1ccc(/C=C/C(=O)NC(=S)NNC(=O)c2ccco2)cc1OC | -10 | -3 | 85* | 4 | 0 | -1
C=CCn1c(SCC(=O)Nc2nc(C)cs2)nnc1C(C)NC(=O)c1ccccc1Cl (stereo not drawn) | 4 | -6 | 94* | 0 | 2 | -9
CC1(C)CC(=O)C(C(C2=C(O)CC(C)(C)CC2=O)c2ccc(Br)s2)C(=O)C1 (stereo not drawn) | 3 | -5 | 98* | -3 | 0 | 13
O=C(COC(=O)CNC(=O)C1CCCCC1)NCc1ccc(Cl)cc1 | / | / | 4 | / | / | /
Oc1ccccc1/C=N/Nc1nccnc1Cl | -1 | 3 | / | 23 | -6 | -2
Clc1ccc(CSc2nnc(-c3cccnc3)n2Cc2ccco2)c(Cl)c1 | -17 | 11 | 97* | -70 | 48* | 7
CCN1C(=O)/C(=C\N(C)C)NC1=S | -15 | -23 | 98* | 1 | -17 | -9
Cc1c(NC(=O)c2ccc(=O)oc2)c(=O)n(-c2ccccc2)n1C | 5 | 9 | 88* | -17 | -5 | 8
COc1ccc(C)cc1NS(=O)(=O)c1ccc2c(c1)CCN2C(C)=O | 7 | 3 | -3 | 3 | 6 | -5
COc1ccc(Cn2ccnc2)cc1Br | -2 | 5 | 5 | 0 | 5 | -9
COc1cccc(CNc2ccc3c(c2)ncn3C(C)C)c1OC | 2 | -3 | 92* | 12 | -11 | -13
C[C@@H]1[C@H](O)C[C@@]23COC(=O)C2=CCCC3[C@@]1(C)CCC1COC(=O)C1 (stereo partly drawn) | -7 | / | / | / | 6 | -16
Cc1cc(Sc2nc(N)ncc2[N+](=O)[O-])ncn1 | 3 | 3 | 98* | 10 | -3 | -6
CCN1CCN(Cc2ccc(NC(=O)Nc3ccc(SC)cc3)cc2)CC1 | 0 | -17 | 96* | -2 | -3 | 5
O=C(CCNC(=O)C1CCN(S(=O)(=O)c2ccccc2)CC1)Nc1ccccc1 | -4 | 3 | 4 | 2 | -7 | -8
CC(C)c1ccc(-c2c(C#N)c(N)nc(SCC(=O)N3CCCCC3)c2C#N)cc1 | 10 | 3 | -9 | -2 | 47* | -1
O=C(O)CC(CC(=O)NCC(O)c1ccccc1)c1ccccc1 (stereo not drawn) | -11 | -1 | / | -1 | 1 | -13
Cc1ccc(C(=O)CSc2nc(C(C)C)nc3ccccc23)cc1 | 5 | -5 | 98* | 4 | 14 | 9
O=C(O)c1ccccc1NC1CCCCC1NS(=O)(=O)c1ccccc1 (stereo not drawn) | / | 2 | / | -2 | / | /
S=c1[nH]nc(-c2ccco2)n1/N=C/c1ccccn1 | -5 | -4 | 98* | 20 | -3 | -21
CN(C)C(=S)Nc1ccc(N2CCOCC2)cc1 | 2 | 10 | 99* | 1 | 2 | 10
CC(NC(=O)c1ccc(N(C)C)cc1)C(c1cccs1)N1CCN(C)CC1 (stereo not drawn) | 11 | -1 | 78* | -1 | 2 | -6
COc1ccccc1NC(=S)NC1CCC(CC2CCC(NC(=S)Nc3ccccc3OC)CC2)CC1 (stereo not drawn) | 27 | -3 | 2 | -3 | 48* | 8
